# A selection: hits, their analogues and other compounds. The true share with any hit is near 3.2%.
# HTRA1 inh = HTRA1 serine protease inhibitors, primary screen, biochemical, fluorescence polarization, HTS | Q92743 | recombinant HTRA1, FP-rhodamine activity-based probe | inhibition, % at 5.96 µM | 0.5% of 340,000 active; in the data active = inhibition above about 36%;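 note: 0% = enzyme with DMSO and 100% = wells lacking enzyme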
# Target sequence (Q92743 whole entry, looked up): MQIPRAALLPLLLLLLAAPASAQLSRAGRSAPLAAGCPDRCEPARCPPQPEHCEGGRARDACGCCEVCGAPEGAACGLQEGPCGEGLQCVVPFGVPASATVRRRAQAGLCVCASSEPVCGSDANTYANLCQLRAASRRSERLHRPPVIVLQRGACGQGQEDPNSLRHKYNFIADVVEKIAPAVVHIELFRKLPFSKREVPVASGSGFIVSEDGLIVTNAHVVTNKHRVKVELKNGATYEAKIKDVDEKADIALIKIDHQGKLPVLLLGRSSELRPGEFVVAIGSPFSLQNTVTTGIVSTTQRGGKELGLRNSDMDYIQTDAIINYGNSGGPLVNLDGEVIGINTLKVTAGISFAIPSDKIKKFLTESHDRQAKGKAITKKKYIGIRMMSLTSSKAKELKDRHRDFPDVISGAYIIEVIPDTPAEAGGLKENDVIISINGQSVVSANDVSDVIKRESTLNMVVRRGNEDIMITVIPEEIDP
# rCAG RNA binder = binders of r(CAG) RNA repeats, primary screen, biochemical, fluorescence. r(CAG) RNA repeat, TO-PRO-1 dye displacement fluorescence. inhibition, % at 3 µM. 1.3% of 370,000 active;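 active = inhibition above the plate cutoff, the mean of all test compounds on that plate plus 3 SD, cut at about 35% in these data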;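 note: 0% = DMSO alone and 100% = 100 µM mitoxantrone as full dye displacement; higher means more dye released from RNA so lower well fluorescence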
# ABHD4 inh = ABHD4 inhibitors, primary screen, biochemical, fluorescence polarization, mouse. (Lyso)-N-acylphosphatidylethanolamine lipase (Mus musculus), Q8VD66. purified mABHD4, FP-Rh probe fluorescence polarization. inhibition, % at 8.92 µM. 0.54% of 370,000 active;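 active = inhibition exceeding the mean over every tested compound plus 3 SD, cut at about 30% in these data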;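 note: 0% = plate median of compound wells and 100% = S159A mutant with DMSO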
#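 System: mouse ABHD4 enzyme, wild type / Medium: HEPES pH 7.0, NaCl, Pluronic buffer / Reagent: FP-Rh activity-based fluorescent probe / Control set: S159A mutant high control, sample median low control / Detection: fluorescence polarization with parallel and perpendicular emission, 525/598 nm / Schedule: 45 min + 60 min at 25 °C / Compound dosing: 8.92 µM, single dose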
# LEDGF integ inh = blockers of LEDGF/p75-dependent integrase strand transfer – biochemical, TR-FRET, high throughput, primary screen; inhibition, % at 3.7 µM; HIV-1 integrase (with human LEDGF/p75); 0.64% of 370,000 active; TR-FRET IN-LEDGF/p75 DNA integration, Eu/Cy5;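 active = inhibition above the screen-wide mean plus 3 SD, cut at about 13% in these data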;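 note: signal is the Cy5 over europium emission ratio at 671 and 618 nm; 0% = plate median of compound wells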
# DAGLB inhibitor = DAGLB lipase inhibitors, primary screen, biochemical, fluorescence, HTS | 0.059% of 340,000 active | inhibition, % at 5.17 µM | HEK293T DAGLB membrane lysate, EnzChek fluorogenic substrate | Diacylglycerol lipase-beta (Homo sapiens), Q8NCG7; in the data active = inhibition above about 34%;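 note: 0% = enzyme with vehicle and 100% = wells lacking enzyme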
# PRMT1 inh = PRMT1 methyltransferase inhibitors, primary screen, biochemical, fluorescence polarization; inhibition, % at 2.79 µM; recombinant PRMT1, activity-based probe fluorescence polarization; Protein arginine N-methyltransferase 1 (Homo sapiens), Q99873; 1.3% of 370,000 active; AID 652257, 2013;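 active = inhibition above about 21% made by adding two undisclosed values, limit read from the data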
# IN multimer up = HIV-1 IN multimer formation enhancers, counter-screen for LEDGF/p75 integration inhibitor project, biochemical, TR-FRET; TR-FRET HIV-1 integrase multimerization; activation, % at 7.7 µM; AID 1053131, 2014; 17% of 2,000 active; shares compounds with LEDGF integ inh; in the data active = activation above about 8.9%
# TRFRET interf = TR-FRET optical interference artefacts, confirmation, artefact control for LEDGF/p75-dependent integration inhibitor project, biochemical, HIV-1 IN multimerization. AID 1053135, 2014. inhibition, % at 7.7 µM. 2,000 tested, under 10 active. shares compounds with LEDGF integ inh. TR-FRET optical interference counterscreen;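 active = inhibition above the mean over all tested compounds plus 3 SD, which no compound reached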;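 note: 0% = integrase with antibodies and DMSO and 100% = antibodies without integrase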
# IN-LEDGF confirm = inhibitors of HIV-1 IN-LEDGF/p75 DNA integration, confirmation, biochemical, TR-FRET; shares compounds with LEDGF integ inh; TR-FRET LEDGF/p75-dependent HIV-1 integration; inhibition, % at 3.7 µM; 36% of 2,000 active; in the data active = inhibition above about 14%
# Active calls of the source: *; / = no result given.
SMILES,HTRA1 inh,rCAG RNA binder,ABHD4 inh,LEDGF integ inh,DAGLB inhibitor,PRMT1 inh,IN multimer up,TRFRET interf,IN-LEDGF confirm
O=C(NCc1ccccc1)c1cc(-c2ccco2)on1,0.8,3.0,0.9,16.2*,-16.0,1.2,0.0,0.1,0.7
Cc1ccc(Cc2c(-c3ccccc3)nc3c(Cl)cc(C(F)(F)F)cn23)cc1,/,11.2,-13.6,20.2*,/,-2.0,1.2,-4.5,-1.1
CC(=O)Nc1ccc(NC(=O)C/C(C)=N/NC(=O)C(=O)Nc2ccc(C)c(Cl)c2)cc1,1.7,4.4,0.8,0.1,-1.3,-1.4,/,/,/
CCn1ncc(NC(=S)Nc2ccc(OC)c(OC)c2)c1C(N)=O,3.6,1.7,18.5,14.0*,1.6,22.4*,1.0,-3.7,-3.8
COc1cccc(/C=N/Nc2nnc(C)n2N)c1O,10.9,-0.5,1.3,47.6*,-10.9,1.1,1.8,-9.0,-1.4
C(=NN=C(NN=Cc1cccs1)NN=Cc1cccs1)c1cccs1,24.2,5.5,4.3,34.0*,-1.0,2.1,0.4,-1.3,-11.3
Cc1nnc(N/N=C/c2cccc(OCc3ccc(Cl)c(Cl)c3)c2)n1N,-17.5,5.4,0.3,56.8*,-3.8,5.6,-0.6,1.9,-4.0
Cc1ccc(CN(C)C(=O)c2cccc(S(=O)(=O)N3CCCC3)c2)o1,3.8,3.5,-3.1,-0.1,0.5,3.2,/,/,/
C=CCN(c1ccccc1Cl)S(=O)(=O)c1cccc(C(=O)NCCc2ccc(OC)cc2)c1,-45.6,5.5,-13.9,89.6*,-5.6,-1.3,-0.7,2.2,-9.1
Cc1nnc(N/N=C/c2cccc(C(F)(F)F)c2)n1N,4.1,2.5,0.8,56.6*,-0.5,1.6,-2.3,8.1,-8.4
COc1ccc(C(O)c2nccc3cc(OC)c(OC)cc23)cc1OC (configuration not stated),-4.9,-5.3,-3.2,29.1*,0.2,8.3,0.2,-0.8,2.8
CCCCc1cc(=O)oc2cc(OC(C)C(=O)NCCN3CCOCC3)ccc12 (configuration not stated),8.4,0.8,0.1,1.4,-2.2,0.0,/,/,/
COc1cc(OC)cc(C(=O)NC(=S)NNC(=O)c2cnccn2)c1,7.3,0.8,9.8,-1.9,1.2,-0.5,/,/,/
CC1(c2ccccc2)NC(=O)N(CC(=O)Nc2nc(-c3ccccn3)cs2)C1=O (configuration not stated),0.6,10.7,-23.9,-0.3,-2.3,5.5,/,/,/
O=C1c2cccc(Sc3ccccc3)c2C(=O)c2c(Sc3ccccc3)cccc21,/,6.0,-5.7,14.0*,/,1.6,3.0,-10.7,-6.9
Cn1cc(S(=O)(=O)N2CCc3ccccc32)cc1C(=O)NC1CCCCC1,-3.4,1.5,0.3,2.3,-1.6,0.0,/,/,/
COc1ccc(CNC(=O)C2CCCN(c3nccc(C)n3)C2)cc1 (configuration not stated),3.6,-4.7,1.0,22.9*,-2.6,1.4,0.2,-1.2,0.5
CC(C)Cc1c(O)nc(SCC(=O)N2CCCCCC2)[nH]c1=O,0.8,-1.3,6.0,1.4,-1.1,0.2,/,/,/
O=C(NCc1ccccc1)c1ccccc1Br,-0.2,2.9,5.6,-2.2,-0.4,0.6,/,/,/
O=C(Cc1cccc2ccccc12)NN1C(=O)CSC1=S,-9.6,12.8,-50.5,1.1,3.0,6.0,/,/,/

# Screening results (PubChem)
